Published values from different studies.
Lines come from different studies, so protocols differ. ≈ marks a conversion by molar mass, not a printed value.
Organism: Mycobacterium tuberculosis

| SMILES | test | test system | setting | quantity | value |
| --- | --- | --- | --- | --- | --- |
| COC(=O)c1cc(-c2cccc(NC(=O)Nc3c(C)cccc3C)c2)on1 | microbial growth | ATCC27294 H37RV | 7 days | MIC | 64 µg/mL (≈ 175 µM) |
| O=[N+]([O-])c1cc2cc3ccc4oc([N+](=O)[O-])cc4c3cc2o1 | microbial killing, resazurin | H37RV | – | MBC | 0.5 µg/mL |
| [H]/N=C(/N)N[C@H]1[C@H](O)[C@@H](O)[C@H](O[C@@H]2O[C@@H](C)[C@](O)(C=O)[C@H]2O[C@@H]2O[C@@H](CO)[C@H](O)[C@@H](O)[C@@H]2NC)[C@@H](N/C(N)=N\[H])[C@@H]1O | microbial growth | H37RV | – | IC50 | 200 nM |
| CCCCCCC#Cc1cncc(-c2nnc(SCc3cc([N+](=O)[O-])cc([N+](=O)[O-])c3)n2C)c1 | microbial growth | – | – | IC50 | 61 nM |
| CO[C@H]1/C=C/O[C@@]2(C)Oc3c(C)c(O)c4c(O)c(c(/C=N/N5CCN(C)CC5)c(O)c4c3C2=O)NC(=O)/C(C)=C\C=C\[C@H](C)[C@H](O)[C@@H](C)[C@@H](O)[C@@H](C)[C@H](OC(C)=O)[C@@H]1C | microbial growth | H37RV | – | IC50 | 4 nM |
| CCc1nc2ccc(Cl)cn2c1C(=O)NCc1ccc(N2CCC(c3ccc(OC(F)(F)F)cc3)CC2)cc1 | microbial growth | H37RV | – | MIC90 | 0.02 µM (≈ 0.0111 µg/mL) |
| Cc1ccc(NC(=O)c2cc(N3CCNCC3)cc(C(F)(F)F)c2)cc1Nc1nccn1-c1cc(NC2CC2)ncn1 | microbial killing | H37RV | 5 days | MBC | 2.5 to 5 µM |
| O=C(C[n+]1cn(Cc2cccc(Cn3c[n+](CC(=O)c4ccc([N+](=O)[O-])cc4)c4ccccc43)n2)c2ccccc21)c1ccc([N+](=O)[O-])cc1 | microbial killing | H37RV | 21 days | MBC | 50 µM |
| O=[N+]([O-])c1ccc(/C(O)=C/C(=S)S)cc1 | microbial killing | ATCC27294 H37RV | – | MBC | 31.2 µg/mL |
| O=C(O)c1nccnc1NC(=O)c1cccc2ccccc12 | microbial growth | ATCC27294 H37RV | – | MIC50 | 1000 µM (≈ 293 µg/mL) |
| CCCCCCC#Cc1cncc(-c2nnc(SCc3ccc([N+](=O)[O-])o3)n2C2CC2)c1 | microbial growth | ERDMAN | – | IC50 | 48 nM |
| COC(=O)c1cc(-c2cccc(NC(=O)Nc3ccc(F)cc3F)c2)on1 | microbial growth | ATCC27294 H37RV | 7 days | MIC | 1 µg/mL (≈ 2.68 µM) |
| CCOC(=O)c1c(NC(=O)c2c(F)c(F)c(F)c(F)c2F)sc2c1CCN(CC)C2 | microbial growth | H37RV | – | MIC90 | 0.23 µM (≈ 0.103 µg/mL) |
| CCCCCCC#Cc1cncc(-c2nnc(SCc3ccc(C#N)cc3)n2C)c1 | microbial growth | – | – | IC50 | 2300 nM |
| CNc1cc(-n2nc(C(=O)NCCN3C(C)CCCC3C)cc2Nc2cc(NC(=O)c3cncc(C(C)(C)C)c3)ccc2C)ncn1 (centres unmarked) | microbial growth | H37RV | – | MIC50 | 0.11 µM (≈ 0.0703 µg/mL) |
| CCCCCCC#Cc1cncc(-c2nnc(SCc3ccc([N+](=O)[O-])o3)n2C)c1 | microbial growth | ERDMAN | – | IC90 | 240 nM |
| COC(=O)c1cc(-c2cccc(NC(=S)Nc3ccccc3Cl)c2)on1 | microbial growth | ATCC27294 H37RV | 7 days | MIC | 2 µg/mL (≈ 5.16 µM) |
| CC[C@@H](CO)NCCN[C@@H](CC)CO | microbial growth | H37RV | – | IC90 | 4610 nM |
| CCCCCCC#Cc1cncc(-c2nnc(SCc3ccc(Cl)c(F)c3)n2C)c1 | microbial growth | ERDMAN | – | IC50 | 5400 nM |
| COC(=O)c1cc(-c2cccc(NC(=O)Nc3ccc(C(F)(F)F)cc3)c2)on1 | microbial growth | ATCC27294 H37RV | 7 days | MIC | 0.5 µg/mL (≈ 1.23 µM) |
| CO[C@H]1/C=C/O[C@@]2(C)Oc3c(C)c(O)c4c(O)c(c(/C=N/N5CCN(C)CC5)c(O)c4c3C2=O)NC(=O)/C(C)=C\C=C\[C@H](C)[C@H](O)[C@@H](C)[C@@H](O)[C@@H](C)[C@H](OC(C)=O)[C@@H]1C | microbial growth | H37RV | 12.5 µg/mL | inhibition | 97% |
| CCCCCCC#Cc1cncc(-c2nnc(Sc3ccc([N+](=O)[O-])cc3[N+](=O)[O-])n2C)c1 | microbial growth | ERDMAN | – | IC50 | 1100 nM |
| COC(=O)c1cc(-c2cccc(NC(=O)Nc3ccc(Cl)cc3Cl)c2)on1 | microbial growth | ATCC27294 H37RV | 7 days | MIC | 0.5 µg/mL (≈ 1.23 µM) |
| NNC(=O)c1ccncc1 | microbial growth | ERDMAN | – | IC90 | > 1000 nM |
| O=[N+]([O-])c1cn(Cc2cccc(Cn3cnc([N+](=O)[O-])c3)n2)cn1 | microbial killing | H37RV | 21 days | MBC | > 200 µM |
| Cc1cc(C)nc(-n2nc(C)cc2NC(=O)c2ccc3c(c2)OCO3)n1 | microbial growth | H37RV | – | MIC50 | > 20 µM |
| CN(CC[C@H](N)CC(=O)N[C@H]1C=C[C@H](n2ccc(N)nc2=O)O[C@@H]1C(=O)O)C(=N)N | microbial growth | H37RA | – | IC50 | 19000 nM |
| Cc1cn(-c2cc(C(=O)Nc3ccc(C)c(Nc4nccn4-c4cc(NC5CC5)ncn4)c3)cc(C(F)(F)F)c2)cn1 | microbial killing | H37RV | 5 days | MBC | 2.5 to 5 µM |
| CCCCCCC#Cc1cncc(-c2nnc(SCc3ccc([N+](=O)[O-])cc3)n2C)c1 | microbial growth | ERDMAN | – | IC90 | > 50000 nM |
